Laboratory results as given in ChEMBL document CHEMBL1142519, “Synthesis and antiprotozoal activity of cationic 2-phenylbenzofurans” (J Med Chem, 2008).
Active and inactive are the calls of the source. The calls are words filed in the database; no cut-off is given here.

Key:
[1] = test system: Trypanosoma brucei rhodesiense; test: Antitrypanosomal activity against Trypanosoma brucei rhodesiense STIB 900 infected acute mouse model assessed as survival time at 5 mg/kg, ip administered daily for 4 days; assay type: functional; conditions: route intraperitoneal
Method in brief: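 STIB900 acute mouse model of T. b. rhodesiense infection, with intraperitoneal dosing. Read-out is the average days of survival of treated mice. Cures are counted as mice that survive and stay parasite-free for 60 days.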

[2] = test system: L6; test: Cytotoxicity against rat L6 cells; assay type: cell-based
Method in brief: (§1)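 IC50 values in µM, each the average of duplicate determinations. Parasites were T. b. rhodesiense STIB900 and axenic amastigotes of L. donovani MHOM/SD/62/1S-CL2D. Cytotoxicity was run on rat L6 myoblast cells.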

[3] = test system: Trypanosoma brucei rhodesiense; test: Antitrypanosomal activity against Trypanosoma brucei rhodesiense STIB 900 bloodstream trypomastigotes; assay type: functional, organism-based; method in brief: as §1
[4] = Selectivity index, ratio of IC50 for rat L6 cells to IC50 for Trypanosoma brucei rhodesiense STIB 900; assay type: toxicity, cell-based; conditions: read-out: Ratio IC50
Method in brief: (§2)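 Ratio of the L6 rat myoblast cytotoxicity IC50 to the IC50 against the parasite named in the line. Each IC50 is the average of duplicate determinations.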

[5] = test system: Plasmodium falciparum; test: Antiplasmodial activity against chloroquine-resistant Plasmodium falciparum K1; assay type: functional, organism-based
Method in brief: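 In vitro IC50 against chloroquine-resistant P. falciparum K1, reported as the average of duplicate determinations.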

[6] = Selectivity index, ratio of IC50 for rat L6 cells to IC50 for chloroquine-resistant Plasmodium falciparum K1; assay type: toxicity, cell-based; conditions: read-out: Ratio IC50; method in brief: as §2
[7] = test system: Leishmania donovani; test: Antileishmanial activity against Leishmania donovani MHOM/SD/62/1S-CL2D axenic amastigotes; assay type: functional, organism-based; method in brief: as §1
[8] = Selectivity index, ratio of IC50 for rat L6 cells to IC50 for Leishmania donovani MHOM/SD/62/1S-CL2D; assay type: toxicity, cell-based; conditions: read-out: Ratio IC50; method in brief: as §2
[9] = test system: Trypanosoma brucei rhodesiense; test: Antitrypanosomal activity against Trypanosoma brucei rhodesiense STIB 900 infected acute mouse model assessed as cured mouse at 5 mg/kg, ip daily for 4 days; assay type: functional, organism-based; parameters: dose 5 mg/kg
Method in brief: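 STIB900 acute mouse model of trypanosomiasis with intraperitoneal dosing. The regimens were daily for 4 days at 20, 5 or 1 mg/kg, or a single 10 mg/kg dose. A cure is a mouse that survives and is parasite-free for 60 days. Average days of survival are also recorded.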

SMILES: Oc1cc(C2=NCCN2)ccc1-c1cc2cc(C3=NCCN3)cc(O)c2o1
- Survival [1]: >21 days
- IC50 [2]: > 193 µM
- IC50 [3]: 10 nM
- selectivity ratio [4]: > 19300
- IC50 [5]: 30 nM
- selectivity ratio [6]: > 6430
- IC50 [7]: 16 µM
- selectivity ratio [8]: > 12
- Activity [9]: inactive

SMILES: c1ccc2[nH]c(-c3ccc4oc(-c5ccc(C6=NCCN6)cc5)cc4c3)nc2c1
- Survival [1]: 11 days
- IC50 [2]: 6.1 µM
- IC50 [3]: 122 nM
- selectivity ratio [4]: 50
- IC50 [5]: 40 nM
- selectivity ratio [6]: 153
- IC50 [7]: 5.7 µM
- selectivity ratio [8]: 1
- Activity [9]: inactive

SMILES: N=C(N)c1ccc(OCCCCCOc2ccc(C(=N)N)cc2)cc1 [PENTAMIDINE]
- Survival [1]: >45 days
- IC50 [7]: 1.8 µM

SMILES: COc1ccc(C(=N)N)cc1-c1cc2cc(C(=N)N)ccc2o1
- Survival [1]: >57 days
- IC50 [2]: 179 µM
- IC50 [3]: 2 nM
- selectivity ratio [4]: 89500
- IC50 [5]: 40 nM
- selectivity ratio [6]: 4480
- IC50 [7]: 5.7 µM
- selectivity ratio [8]: 31

SMILES: COc1cc(C(=N)N)ccc1-c1cc2ccc(C(=N)N)cc2o1
- Survival [1]: >34.5 days
- IC50 [2]: 108 µM
- IC50 [3]: 3 nM
- selectivity ratio [4]: 36000
- IC50 [5]: 20 nM
- selectivity ratio [6]: 5400
- IC50 [7]: 3.7 µM
- selectivity ratio [8]: 29

SMILES: Oc1ccc(C2=NCCN2)cc1-c1cc2cc(C3=NCCN3)ccc2o1
- IC50 [2]: > 199 µM
- IC50 [3]: 227 nM
- selectivity ratio [4]: > 877
- IC50 [5]: 23 nM
- selectivity ratio [6]: > 8650
- IC50 [7]: 57 µM
- selectivity ratio [8]: 4

SMILES: COc1ccc(C(=N)N)cc1-c1cc2ccc(C(=N)N)cc2o1
- Survival [1]: >48 days
- IC50 [2]: 128 µM
- IC50 [3]: 11 nM
- selectivity ratio [4]: 11600
- IC50 [5]: 18 nM
- selectivity ratio [6]: 7110
- IC50 [7]: 3.6 µM
- selectivity ratio [8]: 36

SMILES: COc1ccc(C(=N)NC(C)C)cc1-c1cc2ccc(C(=N)NC(C)C)cc2o1
- IC50 [2]: > 175 µM
- IC50 [3]: 929 nM
- selectivity ratio [4]: > 188
- IC50 [5]: 293 nM
- selectivity ratio [6]: > 597
- IC50 [7]: 54 µM
- selectivity ratio [8]: > 3

SMILES: COc1cc(C(=N)NC(C)C)ccc1-c1cc2ccc(C(=N)NC(C)C)cc2o1
- Survival [1]: >38 days
- IC50 [2]: > 181 µM
- IC50 [3]: 54 nM
- selectivity ratio [4]: > 3350
- IC50 [5]: 206 nM
- selectivity ratio [6]: > 879
- IC50 [7]: 32 µM
- selectivity ratio [8]: > 6

SMILES: COc1ccc(C(=N)NC(C)C)cc1-c1cc2cc(C(=N)NC(C)C)ccc2o1
- IC50 [2]: > 179 µM
- IC50 [3]: 155 nM
- selectivity ratio [4]: > 1160
- IC50 [5]: 250 nM
- selectivity ratio [6]: > 716
- IC50 [7]: 25 µM
- selectivity ratio [8]: > 7

SMILES: C[C@@H]1CC[C@H]2[C@@H](C)C(=O)O[C@@H]3O[C@@]4(C)CC[C@@H]1[C@]32OO4 [ARTEMISININ]
- selectivity ratio [6]: 75000

SMILES: c1cc(C2=NCCN2)cc(-c2cc3ccc(C4=NCCN4)cc3o2)c1
- IC50 [2]: 12.8 µM
- IC50 [3]: 333 nM
- selectivity ratio [4]: 38
- IC50 [5]: 205 nM
- selectivity ratio [6]: 62
- IC50 [7]: > 100 µM
- selectivity ratio [8]: 0.1

SMILES: N=C(N)c1ccc(-c2cc3ccc(C(=N)N)cc3o2)c(O)c1
- Survival [1]: >39 days
- IC50 [2]: > 221 µM
- IC50 [3]: 4 nM
- selectivity ratio [4]: > 55200
- IC50 [5]: 70 nM
- selectivity ratio [6]: > 3160
- IC50 [7]: 29 µM
- selectivity ratio [8]: > 8

SMILES: COc1cc(C2=NCCN2)ccc1-c1cc2ccc(C3=NCCN3)cc2o1
- Survival [1]: 7 days
- IC50 [2]: 4.4 µM
- IC50 [3]: 49 nM
- selectivity ratio [4]: 90
- IC50 [5]: 77 nM
- selectivity ratio [6]: 57
- IC50 [7]: > 100 µM
- selectivity ratio [8]: < 0.04
- Activity [9]: inactive

SMILES: c1c[nH]c(-c2ccc(-c3cc4cc(-c5ncc[nH]5)ccc4o3)cc2)n1
- IC50 [2]: 3.3 µM
- IC50 [3]: 606 nM
- selectivity ratio [4]: 5
- IC50 [5]: 33 nM
- selectivity ratio [6]: 100
- IC50 [7]: > 100 µM
- selectivity ratio [8]: < 0.03

SMILES: N=C(N)c1ccc(O)c(-c2cc3ccc(C(=N)N)cc3o2)c1
- Survival [1]: >36 days
- IC50 [2]: 164 µM
- IC50 [3]: 29 nM
- selectivity ratio [4]: 5660
- IC50 [5]: 378 nM
- selectivity ratio [6]: 434
- IC50 [7]: 41 µM
- selectivity ratio [8]: 4
